Results as given in ChEMBL document CHEMBL1141421, “Chemical transformation and biological activities of ambrein, a major product of ambergris from Physeter macrocephalus (sperm whale)” (J Nat Prod, 2007).
In brackets after ≈: the same amount, converted by molar mass.

Experiments:
[1] = Cytotoxicity against human A549 cells by MTT assay; assay type: cell-based; details: read-out: ED50 (the source's name)
Outline: (§1)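 MTT read-out on human tumour cells: Hepa59T/VGH liver carcinoma, WiDr colon adenocarcinoma, A-549 lung carcinoma and MCF-7 breast adenocarcinoma. ED50 taken as the sample concentration giving 50% lower absorbance than untreated cells.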

[2] = Antiinflammatory activity assessed as inhibition of fMLP-induced elastase release in human neutrophils at 10 ug/mL relative to control; assay type: functional, cell-based, Neutrophil
Outline: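 Neutrophils (6 × 10⁵/mL) supplemented with MeO-Suc-Ala-Ala-Pro-Val-p-nitroanilide (100 µM) elastase substrate, equilibrated 2 min at 37 °C, then exposed to test sample for 5 min. Stimulation with FMLP (100 nM)/cytochalasin B (0.5 µg/mL); elastase release followed continuously as absorbance change at 405 nm. DMSO-treated cells served as the 100% reference.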

[3] = Cytotoxicity against human MCF7 cells by MTT assay; assay type: cell-based; details: read-out: ED50 (the source's name); outline: as §1
[4] = Cytotoxicity against human hepa59T/VGH cells by MTT assay; assay type: cell-based, Hepa 59T/VGH; details: read-out: ED50 (the source's name); outline: as §1
[5] = Cytotoxicity against human WiDr cells by MTT assay; assay type: cell-based; details: read-out: ED50 (the source's name); outline: as §1

Compound	CC50 [1] [µg/mL]	Elastase release (% of DMSO control) [2] [%]	CC50 [3] [µg/mL]	CC50 [4] [µg/mL]	CC50 [5] [µg/mL]	IC50 ([2]; Homo sapiens, Neutrophil) [µg/mL]
C=C1CCCC(C)(C)[C@@H]1C[C@@H](O)/C(C)=C/CC[C@@H]1[C@@]2(C)CCCC(C)(C)[C@@H]2CC[C@@]1(C)O	> 10	79.3	> 10	> 10	> 10	–
C=C1CCCC(C)(C)[C@@H]1CC/C(=C\CC[C@@H]1[C@@]2(C)CCCC(C)(C)[C@@H]2CC[C@@]1(C)O)CO	> 10	74.4	> 10	> 10	> 10	–
C=C1CCCC(C)(C)[C@@H]1C/C=C(\C)[C@H]1CC[C@@H]2[C@@]3(C)CCCC(C)(C)[C@@H]3CC[C@@]2(C)O1	> 10	92.2	> 10	> 10	> 10	–
C=C1CCCC(C)(C)[C@@H]1C[C@@H]1O[C@]2(C)CC[C@H]3C(C)(C)CCC[C@]3(C)[C@H]2CC/C=C\1C	> 10	82	> 10	> 10	> 10	–
C=C1CCCC(C)(C)[C@@H]1CCC(C)=O	> 10	–	> 10	> 10	> 10	–
C=C1CCCC(C)(C)[C@@H]1C[C@H](OC(=O)c1ccccc1)/C(C)=C/CC[C@@H]1[C@@]2(C)CCCC(C)(C)[C@@H]2CC[C@@]1(C)O	> 10	115.5	> 10	> 10	> 10	–
C=C1CCCC(C)(C)[C@@H]1C[C@H](O)/C(C)=C/CC[C@@H]1[C@@]2(C)CCCC(C)(C)[C@@H]2CC[C@@]1(C)O	6.4 (≈ 14.4 µM)	132.7	4 (≈ 8.99 µM)	5.7 (≈ 12.8 µM)	7.8 (≈ 17.5 µM)	–
C=C1CCCC(C)(C)[C@@H]1CC/C(=C/CC[C@@H]1[C@@]2(C)CCCC(C)(C)[C@@H]2CC[C@@]1(C)O)COC(=O)c1ccccc1	> 10	75.6	> 10	> 10	> 10	–
C=C1CCCC(C)(C)[C@@H]1CC[C@](C)(O)[C@@H]1CCC2[C@@](C)(CC[C@H]3C(C)(C)CCC[C@]23C)O1 (some centres undefined)	> 10	81.3	> 10	> 10	> 10	–
C=C1CCCC(C)(C)[C@@H]1CC(=O)/C(C)=C/CC[C@@H]1[C@@]2(C)CCCC(C)(C)[C@@H]2CC[C@@]1(C)O	5.3 (≈ 12 µM)	95.1	8.5 (≈ 19.2 µM)	6.8 (≈ 15.4 µM)	10 (≈ 22.6 µM)	–
C=C1CCCC(C)(C)[C@@H]1C[C@@H](OC(=O)c1ccccc1)/C(C)=C/CC[C@@H]1[C@@]2(C)CCCC(C)(C)[C@@H]2CC[C@@]1(C)O	> 10	85.6	> 10	> 10	> 10	–
C=C1CCCC(C)(C)[C@@H]1CC/C(C)=C/CC[C@@H]1[C@@]2(C)CCCC(C)(C)[C@@H]2CC[C@@]1(C)O [AMBREIN]	> 10	–	> 10	> 10	> 10	4.6 (≈ 10.7 µM)
COc1cccc2c1C(=O)c1c(O)c3c(c(O)c1C2=O)C[C@@](O)(C(=O)CO)C[C@@H]3O[C@H]1C[C@H](N)[C@H](O)[C@H](C)O1 [DOXORUBICIN]	0.21 (≈ 0.386 µM)	–	0.12 (≈ 0.221 µM)	0.11 (≈ 0.202 µM)	0.12 (≈ 0.221 µM)	–
O=c1c(-c2ccc(O)cc2)coc2cc(O)cc(O)c12 [GENISTEIN]	–	51.6	–	–	–	–
